Source: ChEMBL document CHEMBL1132764, “Solution-phase combinatorial synthesis and evaluation of piperazine-2,5-dione derivatives” (2000)
Values after ≈ are worked out from the molar mass of the structure shown.

Each molecule was assayed on Artemia salina (assay: (§1) Compound was tested for brine shrimp (Artemia salina) toxicity measured as the lowest value at which severe inhibition of nauplii movement was observed). Settings: read-out: LD50 (the source's name).
Assay type: functional
Method in brief: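 Artemia salina eggs held 24 h in artificial seawater; about 20 nauplii per well in 980 µL brine. Compound added at 1-100 µg in 20 µL DMSO, top level 100 µg/mL (solubility limit), each concentration in quadruplicate. Incubated 24 h at 26 °C. Nauplii movement inhibition and survival scored against DMSO controls, with control deaths <10%.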
`COc1ccc(/C=c2\[nH]c(=O)/c(=C/c3ccccn3)[nH]c2=O)cc1OC` was tested, and the LC50 was 60 µg/mL (≈ 171 µM).
With `COc1cc(/C=c2\[nH]c(=O)/c(=C/c3ccccn3)[nH]c2=O)cc(OC)c1` the LC50 was 36 µg/mL (≈ 102 µM).
`COc1cc(/C=c2\[nH]c(=O)/c(=C/c3cccs3)[nH]c2=O)cc(OC)c1` showed an LC50 of 18 µg/mL (≈ 50.5 µM).

What follows are molecules tested on Artemia salina (assay: as §1). Settings: not given.
Assay type: functional
Method in brief: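 Artemia salina eggs held 24 h in artificial seawater; about 20 nauplii per well in 980 µL brine. Compound added as 1-100 µg in 20 µL DMSO, top concentration 100 µg/mL, each concentration in quadruplicate. Incubated 24 h at 26 °C. Larvae scored against DMSO controls (control deaths <10%). Assay conditions validated with caffeine.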
In the case of `COc1ccc(/C=c2\[nH]c(=O)/c(=C/c3ccc(OC)cc3)[nH]c2=O)cc1`, the “lowest concentration causing severe inhibition of nauplii movement” value is reported as >100 µg/mL.
With `COc1ccc(/C=c2\[nH]c(=O)/c(=C/c3cccs3)[nH]c2=O)cc1OC` the “lowest concentration causing severe inhibition of nauplii movement” value was >100 µg/mL.
For `O=c1[nH]/c(=C\c2cccs2)c(=O)[nH]/c1=C\c1ccccn1`, the “lowest concentration causing severe inhibition of nauplii movement” value was 100 µg/mL.
With `CC(C)/C=c1\[nH]c(=O)/c(=C/C(C)C)[nH]c1=O` the “lowest concentration causing severe inhibition of nauplii movement” value was >100 µg/mL.
With `COc1cc(OC)c(/C=c2\[nH]c(=O)/c(=C/c3cccs3)[nH]c2=O)c(OC)c1` the “lowest concentration causing severe inhibition of nauplii movement” value was >100 µg/mL.
With `COc1cc(/C=c2\[nH]c(=O)/c(=C/c3cc(OC)c(OC)c(OC)c3)[nH]c2=O)cc(OC)c1OC` the “lowest concentration causing severe inhibition of nauplii movement” value was >100 µg/mL.
For `COc1ccc(/C=c2\[nH]c(=O)/c(=C/c3ccc([N+](=O)[O-])cc3)[nH]c2=O)cc1`, the “lowest concentration causing severe inhibition of nauplii movement” value was >100 µg/mL.
For `COc1cc(/C=c2\[nH]c(=O)/c(=C/c3ccccn3)[nH]c2=O)cc(OC)c1OC`, the “lowest concentration causing severe inhibition of nauplii movement” value was 100 µg/mL.
In the case of `O=c1[nH]/c(=C\c2ccccc2[N+](=O)[O-])c(=O)[nH]/c1=C\c1ccc([N+](=O)[O-])cc1`, the “lowest concentration causing severe inhibition of nauplii movement” value is reported as >100 µg/mL.
`C/C=c1\[nH]c(=O)/c(=C/CCCCC)[nH]c1=O` was tested, and the “lowest concentration causing severe inhibition of nauplii movement” value was >100 µg/mL.
For `C/C=c1\[nH]c(=O)c(=CC=Cc2ccccc2)[nH]c1=O`, the “lowest concentration causing severe inhibition of nauplii movement” value was >100 µg/mL.
For `O=c1[nH]/c(=C\c2cccs2)c(=O)[nH]/c1=C\c1cccs1`, the “lowest concentration causing severe inhibition of nauplii movement” value was >100 µg/mL.
`COc1cc(OC)c(/C=c2\[nH]c(=O)/c(=C/c3c[nH]c4ccccc34)[nH]c2=O)c(OC)c1` was tested, and the “lowest concentration causing severe inhibition of nauplii movement” value was >100 µg/mL.
With `C/C=c1\[nH]c(=O)/c(=C/C=C/C)[nH]c1=O` the “lowest concentration causing severe inhibition of nauplii movement” value was >100 µg/mL.
In the case of `COc1ccc(/C=c2\[nH]c(=O)/c(=C/c3cc(OC)c(OC)c(OC)c3)[nH]c2=O)cc1OC`, the “lowest concentration causing severe inhibition of nauplii movement” value is reported as 100 µg/mL.
In the case of `COc1cc(/C=c2\[nH]c(=O)/c(=C/c3cc(OC)c(OC)c(OC)c3)[nH]c2=O)cc(OC)c1`, the “lowest concentration causing severe inhibition of nauplii movement” value is reported as 100 µg/mL.
In the case of `COc1cc(/C=c2\[nH]c(=O)/c(=C/c3c[nH]c4ccccc34)[nH]c2=O)cc(OC)c1`, the “lowest concentration causing severe inhibition of nauplii movement” value is reported as >100 µg/mL.
In the case of `O=c1[nH]/c(=C\c2ccc(Cl)cc2)c(=O)[nH]/c1=C\c1ccc(Cl)cc1`, the “lowest concentration causing severe inhibition of nauplii movement” value is reported as >100 µg/mL.
With `C/C=C/C=c1\[nH]c(=O)/c(=C/C(C)C)[nH]c1=O` the “lowest concentration causing severe inhibition of nauplii movement” value was >100 µg/mL.
With `COc1ccc(/C=c2\[nH]c(=O)/c(=C/c3ccc(Cl)cc3)[nH]c2=O)cc1` the “lowest concentration causing severe inhibition of nauplii movement” value was >100 µg/mL.
`O=c1[nH]/c(=C\c2c[nH]c3ccccc23)c(=O)[nH]/c1=C\c1c[nH]c2ccccc12` was tested, and the “lowest concentration causing severe inhibition of nauplii movement” value was >100 µg/mL.
For `O=c1[nH]/c(=C\c2ccc([N+](=O)[O-])cc2)c(=O)[nH]/c1=C\c1ccc(Cl)cc1`, the “lowest concentration causing severe inhibition of nauplii movement” value was >100 µg/mL.
For `CC/C=c1\[nH]c(=O)c(=CC=Cc2ccccc2)[nH]c1=O`, the “lowest concentration causing severe inhibition of nauplii movement” value was >100 µg/mL.
`COc1ccc(/C=c2\[nH]c(=O)/c(=C/c3ccc(OC)c(OC)c3)[nH]c2=O)cc1OC` was tested, and the “lowest concentration causing severe inhibition of nauplii movement” value was >100 µg/mL.
For `C/C=C/C=c1\[nH]c(=O)/c(=C/CC)[nH]c1=O`, the “lowest concentration causing severe inhibition of nauplii movement” value was >100 µg/mL.
In the case of `O=c1[nH]/c(=C\c2ccc([N+](=O)[O-])cc2)c(=O)[nH]/c1=C\c1ccccc1`, the “lowest concentration causing severe inhibition of nauplii movement” value is reported as >100 µg/mL.
In the case of `COc1cc(OC)c(/C=c2\[nH]c(=O)/c(=C/c3cc(OC)c(OC)c(OC)c3)[nH]c2=O)c(OC)c1`, the “lowest concentration causing severe inhibition of nauplii movement” value is reported as >100 µg/mL.
With `O=c1[nH]/c(=C\c2ccccc2[N+](=O)[O-])c(=O)[nH]/c1=C\c1ccccc1` the “lowest concentration causing severe inhibition of nauplii movement” value was >100 µg/mL.
`COc1cc(/C=c2\[nH]c(=O)/c(=C/c3ccc(OC)c(OC)c3)[nH]c2=O)cc(OC)c1` was tested, and the “lowest concentration causing severe inhibition of nauplii movement” value was >100 µg/mL.
`C/C=C/C=c1\[nH]c(=O)/c(=C/CCCCC)[nH]c1=O` was tested, and the “lowest concentration causing severe inhibition of nauplii movement” value was 100 µg/mL.
In the case of `C/C=C/C=c1\[nH]c(=O)/c(=C/C=C/C)[nH]c1=O`, the “lowest concentration causing severe inhibition of nauplii movement” value is reported as >100 µg/mL.
In the case of `C/C=c1\[nH]c(=O)/c(=C/CC)[nH]c1=O`, the “lowest concentration causing severe inhibition of nauplii movement” value is reported as >100 µg/mL.
For `COc1cc(/C=c2\[nH]c(=O)/c(=C/c3c(OC)cc(OC)cc3OC)[nH]c2=O)cc(OC)c1`, the “lowest concentration causing severe inhibition of nauplii movement” value was 100 µg/mL.
In the case of `CCCCC/C=c1\[nH]c(=O)/c(=C/C(C)C)[nH]c1=O`, the “lowest concentration causing severe inhibition of nauplii movement” value is reported as >100 µg/mL.
With `CC/C=c1\[nH]c(=O)/c(=C/CC)[nH]c1=O` the “lowest concentration causing severe inhibition of nauplii movement” value was >100 µg/mL.
`O=c1[nH]/c(=C\c2c[nH]c3ccccc23)c(=O)[nH]/c1=C\c1cccs1` was tested, and the “lowest concentration causing severe inhibition of nauplii movement” value was >100 µg/mL.
For `COc1ccc(/C=c2\[nH]c(=O)/c(=C/c3ccccc3[N+](=O)[O-])[nH]c2=O)cc1`, the “lowest concentration causing severe inhibition of nauplii movement” value was >100 µg/mL.
With `CC/C=c1\[nH]c(=O)/c(=C/C(C)C)[nH]c1=O` the “lowest concentration causing severe inhibition of nauplii movement” value was >100 µg/mL.
For `C/C=c1\[nH]c(=O)/c(=C/C)[nH]c1=O`, the “lowest concentration causing severe inhibition of nauplii movement” value was 100 µg/mL.
With `O=c1[nH]/c(=C\c2ccccc2[N+](=O)[O-])c(=O)[nH]/c1=C\c1ccc(Cl)cc1` the “lowest concentration causing severe inhibition of nauplii movement” value was >100 µg/mL.
With `O=c1[nH]/c(=C\c2ccc(O)cc2)c(=O)[nH]/c1=C\c1ccccc1` the “lowest concentration causing severe inhibition of nauplii movement” value was >100 µg/mL.
For `CC/C=c1\[nH]c(=O)/c(=C/CCCCC)[nH]c1=O`, the “lowest concentration causing severe inhibition of nauplii movement” value was 100 µg/mL.
`O=c1[nH]/c(=C\c2ccc([N+](=O)[O-])cc2)c(=O)[nH]/c1=C\c1ccc([N+](=O)[O-])cc1` was tested, and the “lowest concentration causing severe inhibition of nauplii movement” value was >100 µg/mL.
`COc1cc(OC)c(/C=c2\[nH]c(=O)/c(=C/c3c(OC)cc(OC)cc3OC)[nH]c2=O)c(OC)c1` was tested, and the “lowest concentration causing severe inhibition of nauplii movement” value was 100 µg/mL.
`O=c1[nH]/c(=C\c2ccccc2)c(=O)[nH]/c1=C\c1ccccc1` was tested, and the “lowest concentration causing severe inhibition of nauplii movement” value was >100 µg/mL.
For `O=c1[nH]/c(=C\c2ccccn2)c(=O)[nH]/c1=C\c1ccccn1`, the “lowest concentration causing severe inhibition of nauplii movement” value was 100 µg/mL.
With `O=c1[nH]/c(=C\c2ccccc2[N+](=O)[O-])c(=O)[nH]/c1=C\c1ccccc1[N+](=O)[O-]` the “lowest concentration causing severe inhibition of nauplii movement” value was >100 µg/mL.
In the case of `COc1cc(/C=c2\[nH]c(=O)/c(=C/c3cccs3)[nH]c2=O)cc(OC)c1OC`, the “lowest concentration causing severe inhibition of nauplii movement” value is reported as >100 µg/mL.
For `O=c1[nH]/c(=C\c2c[nH]c3ccccc23)c(=O)[nH]/c1=C\c1ccccn1`, the “lowest concentration causing severe inhibition of nauplii movement” value was >100 µg/mL.
In the case of `COc1cc(OC)c(/C=c2\[nH]c(=O)/c(=C/c3ccccn3)[nH]c2=O)c(OC)c1`, the “lowest concentration causing severe inhibition of nauplii movement” value is reported as >100 µg/mL.
In the case of `O=c1[nH]/c(=C\c2ccc(Cl)cc2)c(=O)[nH]/c1=C\c1ccccc1`, the “lowest concentration causing severe inhibition of nauplii movement” value is reported as >100 µg/mL.
With `COc1cc(OC)c(/C=c2\[nH]c(=O)/c(=C/c3ccc(OC)c(OC)c3)[nH]c2=O)c(OC)c1` the “lowest concentration causing severe inhibition of nauplii movement” value was >100 µg/mL.
With `CC(C)/C=c1\[nH]c(=O)c(=CC=Cc2ccccc2)[nH]c1=O` the “lowest concentration causing severe inhibition of nauplii movement” value was >100 µg/mL.
For `CCCCC/C=c1\[nH]c(=O)/c(=C/CCCCC)[nH]c1=O`, the “lowest concentration causing severe inhibition of nauplii movement” value was 100 µg/mL.
In the case of `COc1cc(/C=c2\[nH]c(=O)/c(=C/c3cc(OC)cc(OC)c3)[nH]c2=O)cc(OC)c1`, the “lowest concentration causing severe inhibition of nauplii movement” value is reported as >100 µg/mL.
For `COc1ccc(/C=c2\[nH]c(=O)/c(=C/c3c[nH]c4ccccc34)[nH]c2=O)cc1OC`, the “lowest concentration causing severe inhibition of nauplii movement” value was >100 µg/mL.
With `COc1cc(/C=c2\[nH]c(=O)/c(=C/c3c[nH]c4ccccc34)[nH]c2=O)cc(OC)c1OC` the “lowest concentration causing severe inhibition of nauplii movement” value was 100 µg/mL.
In the case of `COc1ccc(/C=c2\[nH]c(=O)/c(=C/c3ccccc3)[nH]c2=O)cc1`, the “lowest concentration causing severe inhibition of nauplii movement” value is reported as >100 µg/mL.
